{"source": "ChEMBL document CHEMBL2401663", "about": "“(Biphenyl-4-yl)methylammonium chlorides: potent anticonvulsants that modulate Na+ currents” (J Med Chem, 2013)", "key": {"[1]": {"assay": "Inhibition of Na+ channel in mouse CAD cells assessed as slow inactivation by whole cell voltage clamp technique", "format": "cell-based", "in_short": "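CAD cells (Ham's F12/EMEM, 8% FBS, 37 °C, 5% CO2) by whole-cell voltage clamp at room temperature. Na+ channel slow inactivation measured at −50 mV; IC50 is the concentration at which half of the channels reach a slow-inactivated state.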"}, "[2]": {"assay": "Toxicity in po dosed albino Sprague-Dawley rat assessed as behavioral toxicity", "format": "organism-based", "settings": "in vivo", "in_short": "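Neurological impairment was scored as behavioral toxicity in male albino Sprague-Dawley rats dosed orally, NIH Anticonvulsant Screening Program. The median impairing dose (TD50, mg/kg) was taken at the time of peak effect.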"}, "[3]": {"system": "CAD", "assay": "Inhibition of Na+ channel in mouse CAD cells assessed as frequency-dependent inactivation at 10 uM by whole cell voltage clamp technique relative to control", "format": "cell-based", "in_short": "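Frequency (use)-dependent inhibition of Na+ currents in CAD cells by whole-cell voltage clamp at room temperature. Current trend and amplitude at 10 μM compared with control.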"}, "[4]": {"system": "CAD", "assay": "Inhibition of Na+ channel in mouse CAD cells assessed as fast inactivation by whole cell voltage clamp technique", "format": "cell-based", "in_short": "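Steady-state fast inactivation in CAD cells by whole-cell voltage clamp at room temperature. Cells held at −80 mV, given 500-ms prepulses from −120 to −10 mV in 10-mV steps, then a 20-ms step to 0 mV. Curves fitted with a single Boltzmann; V1/2 shift compared with 0.1% DMSO by ANOVA and Dunnett's test. Mean ± SEM.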"}, "[5]": {"assay": "Toxicity in po dosed albino Sprague-Dawley rat assessed as behavioral toxicity after 0.25 to 4 hrs", "format": "organism-based", "settings": "in vivo", "in_short": "(§1)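 Male albino Sprague-Dawley rats dosed ip or orally, scored for behavioral toxicity (neurological impairment). TD50 is in mg/kg, taken at the time of peak effect.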"}, "[6]": {"system": "Rattus norvegicus", "assay": "Anticonvulsant activity against po dosed albino Sprague-Dawley rat after 0.25 to 4 hrs by maximal electroshock seizure test", "format": "functional", "in_short": "(§2)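 Male albino Sprague-Dawley rats dosed ip or orally under the NIH Anticonvulsant Screening Program, tested by maximal electroshock seizure.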"}, "[7]": {"assay": "Toxicity in ip dosed albino Sprague-Dawley rat assessed as behavioral toxicity after 0.25 to 4 hrs", "format": "organism-based", "settings": "in vivo", "in_short": "as §1"}, "[8]": {"system": "Rattus norvegicus", "assay": "Anticonvulsant activity against ip dosed albino Sprague-Dawley rat after […] by maximal electroshock seizure test", "format": "functional"}, "[9]": {"assay": "Toxicity in ip dosed albino CF1 mouse after 0.25 to 4 hrs by rotorod test", "format": "organism-based", "settings": "in vivo"}, "[10]": {"system": "Mus musculus", "assay": "Anticonvulsant activity against ip dosed albino CF1 mouse after 2 hrs by subcutaneous pentylenetetrazol test", "format": "functional", "settings": "albino CF1, 2 h"}, "[11]": {"system": "Mus musculus", "assay": "Anticonvulsant activity against ip dosed albino CF1 mouse after 1 hr by 6 Hz psychomotor seizure test", "format": "functional"}, "[12]": {"system": "Mus musculus", "assay": "Anticonvulsant activity against ip dosed albino CF1 mouse after 0.25 to 4 hrs by maximal electroshock seizure test", "format": "functional"}, "[13]": {"system": "Rattus norvegicus", "assay": "Anticonvulsant activity against ip dosed albino Sprague-Dawley rat after 0.25 to 4 hrs by maximal electroshock seizure test", "format": "functional", "in_short": "as §2"}, "[14]": {"system": "Mus musculus", "assay": "Toxicity in ip dosed albino CF1 mouse after 0.5 to 2 hrs by rotorod test", "format": "organism-based", "settings": "in vivo"}, "[15]": {"system": "Mus musculus", "assay": "Anticonvulsant activity against ip dosed albino CF1 mouse after 0.5 to 2 hrs by 6 Hz psychomotor seizure test", "format": "functional"}, "[16]": {"system": "Mus musculus", "assay": "Anticonvulsant activity against ip dosed albino CF1 mouse after 0.5 hrs by maximal electroshock seizure test", "format": "functional"}, "[17]": {"system": "Rattus norvegicus", "assay": "Anticonvulsant activity against po dosed albino Sprague-Dawley rat after 5 hrs by maximal electroshock seizure test", "format": "functional", "in_short": "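Male albino Sprague-Dawley rats given compound orally under the NIH Anticonvulsant Screening Program, then challenged by maximal electroshock.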"}, "[18]": {"system": "Mus musculus", "assay": "Anticonvulsant activity against ip dosed albino CF1 mouse after 1 hr by maximal electroshock seizure test", "format": "functional"}, "[19]": {"system": "Mus musculus", "assay": "Anticonvulsant activity against ip dosed albino CF1 mouse after 0.25 to 4 hrs by subcutaneous pentylenetetrazol test", "format": "functional"}, "[20]": {"system": "Mus musculus", "assay": "Anticonvulsant activity against ip dosed albino CF1 mouse after 2 hrs by 6 Hz psychomotor seizure test", "format": "functional"}, "[21]": {"system": "Mus musculus", "assay": "Anticonvulsant activity against ip dosed albino CF1 mouse after 0.5 to 2 hrs by maximal electroshock seizure test", "format": "functional"}, "[22]": {"system": "Mus musculus", "assay": "Anticonvulsant activity against ip dosed albino CF1 mouse after 0.5 to 4 hrs by subcutaneous pentylenetetrazol test", "format": "functional"}, "[23]": {"system": "Mus musculus", "assay": "Anticonvulsant activity against ip dosed albino CF1 mouse after 0.5 to 1 hr by 6 Hz psychomotor seizure test", "format": "functional"}, "[24]": {"system": "Mus musculus", "assay": "Anticonvulsant activity against ip dosed albino CF1 mouse after 0.25 to 0.5 hrs by maximal electroshock seizure test", "format": "functional"}, "[25]": {"system": "Rattus norvegicus", "assay": "Anticonvulsant activity against ip dosed albino Sprague-Dawley rat after 0.25 to 2 hrs by maximal electroshock seizure test", "format": "functional", "in_short": "as §2"}, "[26]": {"system": "Mus musculus", "assay": "Toxicity in ip dosed albino CF1 mouse after […] by rotorod test", "format": "organism-based", "settings": "in vivo"}, "[27]": {"system": "Mus musculus", "assay": "Anticonvulsant activity against ip dosed albino CF1 mouse after […] by subcutaneous pentylenetetrazol test", "format": "functional"}, "[28]": {"system": "Mus musculus", "assay": "Anticonvulsant activity against ip dosed albino CF1 mouse after 0.25 to 1 hr by 6 Hz psychomotor seizure test", "format": "functional"}, "[29]": {"system": "Mus musculus", "assay": "Anticonvulsant activity against ip dosed albino CF1 mouse after […] by maximal electroshock seizure test", "format": "functional"}}, "note": "The source made the active and inactive calls. The calls are words filed in the database; no cut-off is given here."}
{"smiles": "COC[C@@H](NC(C)=O)C(=O)NCc1ccccc1", "note": "[LACOSAMIDE]", "values": [{"measurement": "IC50", "setting": "[1]", "result": 85, "unit": "µM"}, {"measurement": "TD50", "setting": "[2]", "result": "> 500", "unit": "mg/kg"}]}
{"smiles": "NCc1ccc(OCc2cccc(F)c2)cc1", "values": [{"measurement": "inhibition", "setting": "[3]", "result": "Active"}, {"measurement": "inhibition", "setting": "[4]", "result": "Active"}, {"measurement": "IC50", "setting": "[1]", "result": 2.1, "unit": "µM"}]}
{"smiles": "Cl.NCc1ccc(-c2cccc(F)c2)cc1", "values": [{"measurement": "TD50", "setting": "[5]", "result": "> 30", "unit": "mg/kg"}, {"measurement": "ED50", "setting": "[6]", "result": "> 30", "unit": "mg/kg"}, {"measurement": "TD50", "setting": "[7]", "result": "> 65", "unit": "mg/kg"}, {"measurement": "ED50", "setting": "[8]", "result": 65, "unit": "mg/kg"}, {"measurement": "TD50", "setting": "[9]", "result": "> 100", "unit": "mg/kg"}, {"measurement": "ED50", "setting": "[10]", "result": 50, "unit": "mg/kg"}, {"measurement": "ED50", "setting": "[11]", "result": 50, "unit": "mg/kg"}, {"measurement": "ED50", "setting": "[12]", "result": "> 50", "unit": "mg/kg"}]}
{"smiles": "COC(=O)c1cccc(-c2ccc(CN)cc2)c1.Cl", "values": [{"measurement": "TD50", "setting": "[5]", "result": "> 30", "unit": "mg/kg"}, {"measurement": "ED50", "setting": "[6]", "result": "> 30", "unit": "mg/kg"}, {"measurement": "TD50", "setting": "[7]", "result": "> 30", "unit": "mg/kg"}, {"measurement": "ED50", "setting": "[13]", "result": "> 30", "unit": "mg/kg"}, {"measurement": "TD50", "setting": "[14]", "result": 100, "unit": "mg/kg"}, {"measurement": "ED50", "setting": "[15]", "result": "> 300", "unit": "mg/kg"}, {"measurement": "ED50", "setting": "[16]", "result": 100, "unit": "mg/kg"}]}
{"smiles": "CCC1(c2ccccc2)C(=O)NC(=O)NC1=O", "note": "[PHENOBARBITAL]", "values": [{"measurement": "ED50", "setting": "[17]", "result": 9.1, "unit": "mg/kg"}, {"measurement": "ED50", "setting": "[18]", "result": 22, "unit": "mg/kg"}]}
{"smiles": "Cl.NCc1ccc(-c2ccc(OC(F)(F)F)cc2)cc1", "values": [{"measurement": "TD50", "setting": "[5]", "result": "> 30", "unit": "mg/kg"}, {"measurement": "ED50", "setting": "[6]", "result": "> 30", "unit": "mg/kg"}, {"measurement": "TD50", "setting": "[7]", "result": "> 30", "unit": "mg/kg"}, {"measurement": "ED50", "setting": "[13]", "result": "> 30", "unit": "mg/kg"}, {"measurement": "TD50", "setting": "[9]", "result": "> 50", "unit": "mg/kg"}, {"measurement": "ED50", "setting": "[19]", "result": "> 50", "unit": "mg/kg"}, {"measurement": "ED50", "setting": "[20]", "result": "< 100", "unit": "mg/kg"}, {"measurement": "ED50", "setting": "[21]", "result": 50, "unit": "mg/kg"}]}
{"smiles": "Cl.NCc1ccc(-c2ccccc2)cc1", "values": [{"measurement": "TD50", "setting": "[5]", "result": "> 30", "unit": "mg/kg"}, {"measurement": "ED50", "setting": "[6]", "result": "> 30", "unit": "mg/kg"}, {"measurement": "TD50", "setting": "[7]", "result": "> 30", "unit": "mg/kg"}, {"measurement": "ED50", "setting": "[13]", "result": "> 30", "unit": "mg/kg"}, {"measurement": "TD50", "setting": "[9]", "result": "> 100", "unit": "mg/kg"}, {"measurement": "ED50", "setting": "[22]", "result": "> 300", "unit": "mg/kg"}, {"measurement": "ED50", "setting": "[23]", "result": 100, "unit": "mg/kg"}, {"measurement": "ED50", "setting": "[24]", "result": 30, "unit": "mg/kg"}]}
{"smiles": "Cl.NCc1ccc(-c2ccccc2OC(F)(F)F)cc1", "values": [{"measurement": "TD50", "setting": "[5]", "result": "> 30", "unit": "mg/kg"}, {"measurement": "ED50", "setting": "[6]", "result": "> 30", "unit": "mg/kg"}, {"measurement": "TD50", "setting": "[7]", "result": "> 30", "unit": "mg/kg"}, {"measurement": "ED50", "setting": "[25]", "result": "< 30", "unit": "mg/kg"}, {"measurement": "TD50", "setting": "[26]", "result": 72, "unit": "mg/kg"}, {"measurement": "ED50", "setting": "[27]", "result": "> 120", "unit": "mg/kg"}, {"measurement": "ED50", "setting": "[28]", "result": "< 50", "unit": "mg/kg"}, {"measurement": "ED50", "setting": "[29]", "result": 40, "unit": "mg/kg"}]}
